Columns and labels:
Rattus norvegicus = experiment: Diuretic activity was evaluated by measuring amount of K+ during 0-6 hr in urine of normotensive saline loaded rats at 30.0mg/kg, po; format: ADME, organism-based; settings: in vivo, 30 mg/kg
Summary of the method: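 Male normotensive Sprague–Dawley rats (275–375 g), eight per group. Test compound or vehicle (0.2% methylcellulose in water, 2 mL/kg) is given by mouth, followed at once by a 0.9% saline load equal to 5% of body weight. Rats are housed in metabolism cages without food or water. Urine is collected at 2, 6 and 24 h and assayed for Na+, K+, Cl−, uric acid and osmolality.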

Canis familiaris = experiment: Diuretic activity was evaluated by measuring amount of Na+ during 0-6 h in urine of normotensive saline loaded dogs at 10.0mg/kg, po; format: ADME, organism-based, Canis lupus familiaris; settings: dog, in vivo, 10 mg/kg
Summary of the method: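 Conscious dogs, each given a single oral dose per experiment, with at least two dogs per dose. Urine volume is measured; aliquots are centrifuged and chilled. Heparinized venous blood (4 mL) is drawn at each urine collection. Urine and plasma are analyzed for Na+, K+, Cl−, urate and glucose. Result is mean Na+ excretion in mequiv kg−1 (6 h)−1.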

[1] = Diuretic activity was evaluated by measuring amount of Na+ during 0-6 hr in urine of normotensive […] monkey at 30mg/kg, po; format: ADME, organism-based; settings: simiiformes, in vivo
Summary of the method: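 Male and female cynomolgus monkeys, fasted 16–18 h with water until dosing, six per dose. Compound or vehicle is given through a nasogastric tube, then a 50 mL/kg water load. No food or water for 6 h in metabolism cages. Urine is collected at 0–1, 1–2, 2–4 and 4–6 h and analyzed for electrolytes, uric acid and glucose.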

CCOC(=O)COc1ccc(C(=O)c2ccc(O)c(CN)c2)c(Cl)c1Cl.Cl
Diuretic activity (Rattus norvegicus): 3.8 m equiv kg-1
Diuretic activity (Canis familiaris): 6.3 m equiv kg-1
Diuretic activity [1]: 6.4 m equiv kg-1
